Laboratory results from ChEMBL document CHEMBL1932916, “A carbamate-based approach to primaquine prodrugs: antimalarial activity, chemical stability and enzymatic activation” (Bioorg Med Chem, 2012).
Activity calls are given as the source filed them. The rule behind the calls is not given here.

What was measured:
Plasma [1] = assay: Half life for prodrug activation in 50% human plasma by HPLC analysis; assay type: cell-free
Summary of the method: (§1)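 Pooled heparinised plasma from healthy donors, stored at -70 °C, diluted to 50% (v/v) with pH 7.4 isotonic phosphate buffer. Carbamate added from 10^-2 M stock, 37 °C. Aliquots quenched into acetonitrile, then HPLC quantitation of substrate, primaquine and, for aryl esters, phenol against standards. First-order k_plasma determined in triplicate.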

[2] = Alkaline hydrolysis of the compound assessed as rate constant by HPLC analysis; assay type: physicochemical
Summary of the method: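 Borate and NaOH buffers with 20% (v/v) acetonitrile, ionic strength 0.5 M (NaClO4), 37 °C. Alkyl carbamates followed by HPLC (RP-8 column, acetonitrile/water/KH2PO4 1 M 55:40:5) as substrate loss and primaquine formation; aliquots neutralised with HCl before injection; aryl carbamates by fixed-wavelength UV decay of substrate. Second-order constant k_OH.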

[3] = Gametocytocidal activity against Plasmodium berghei ANKA 25R/10 infected in Balb/C mouse assessed as infected mosquitoes at 15 mg/kg, ip after 2 hrs feed Anopheles stephensi mosquitoes for 2 hrs on compound treated animals measured after 10 days post feed by stereomicroscopy (reference value: 80%); assay type: functional; settings: route intraperitoneal
Summary of the method: (§2)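 Balb C mice infected ip with 10^7 P. berghei ANKA 25R/10-parasitised erythrocytes. At day 4, once gametocytes were seen on Giemsa films, mice were grouped (six per group). A single ip dose of 15 mg/kg was given, with saline-treated controls run separately for each compound. After 2 h, anaesthetised mice were fed to A. stephensi. Midgut oocysts counted at day 10 post-feed; reported as % infected mosquitoes and mean oocysts per mosquito.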

[4] = Octanol-phosphate buffer partition coefficient, log D of the compound at pH 7.4 after 30 mins by HPLC analysis; assay type: physicochemical
Summary of the method: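 1-Octanol and pH 7.4 phosphate buffer, mutually pre-saturated, 22 °C. Compound dissolved in octanol and the mixture shaken 30 min to equilibrium. Each phase assayed by HPLC, and D taken as the octanol/buffer peak-area ratio. Mean of three experiments.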

Plasma [5] = assay: Prodrug activation in 50% human plasma assessed as rate constant by HPLC analysis; assay type: cell-free; summary of the method: as §1
[6] = Half life in aqueous buffer pH 7.4 by HPLC analysis; assay type: physicochemical
Summary of the method: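 Non-enzymatic hydrolysis in pH 7.4 phosphate buffer, 20% (v/v) acetonitrile, 37 °C. Reaction followed by HPLC (RP-8 column, acetonitrile/water/KH2PO4 eluant) monitoring substrate loss and primaquine formation.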

Liver [7] = assay: Prodrug activation in rat liver homogenate assessed as rate constant by HPLC analysis; assay type: tissue-based; settings: tissue homogenate
Summary of the method: (§3)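 Liver homogenate at 2 mg protein/mL in pH 7.4 PBS, 37 °C, with NADPH-generating system (glucose-6-phosphate 6.25 mM, NADP 1.25 mM, MgCl2 6 mM, G6PDH 2.5 U/mL). Substrates dissolved in PBS at initial 0.25–5.0 mM. HPLC followed substrate loss and primaquine formation. First-order k_liver determined in triplicate.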

Liver [8] = assay: Half life for prodrug activation in rat liver homogenate by HPLC analysis; assay type: tissue-based; settings: in vitro; summary of the method: as §3
[9] = Dissociation constant, pKa of the compound; assay type: physicochemical
Plasma [10] = assay: Stability of the compound in 50% human plasma for 3 hrs by HPLC analysis; assay type: ADME, cell-free; summary of the method: as §1
[11] = Gametocytocidal activity against Plasmodium berghei ANKA 25R/10 infected in Balb/C mouse assessed as infected mosquitoes at 15 mg/kg, ip after 2 hrs feed Anopheles stephensi mosquitoes for 2 hrs on compound treated animals measured after 10 days post feed by stereomicroscopy (reference value: 91%); assay type: functional; settings: route intraperitoneal; summary of the method: as §2
Plasmodium berghei ANKA = assay: Gametocytocidal activity against Plasmodium berghei ANKA 25R/10 infected in Balb/C mouse assessed as reduction in number of oocysts per mosquito at 15 mg/kg, ip after 2 hrs feed Anopheles stephensi mosquitoes for 2 hrs on compound treated animals measured after 10 days post feed by stereomicroscopy; assay type: functional, organism-based; design: dose 15 mg/kg; summary of the method: as §2
Liver [12] = assay: Prodrug activation in rat liver homogenate assessed as primaquine release by HPLC analysis; assay type: tissue-based; settings: tissue homogenate; summary of the method: as §3
Plasma [13] = assay: Prodrug activation in 50% human plasma preincubated with 20 mM DIFP by HPLC analysis; assay type: cell-free
Summary of the method: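 Same 50% human plasma incubation at 37 °C with HPLC monitoring, but plasma pre-incubated with 20 mM DIFP to inhibit serine cholinesterase before substrate addition.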

Row | Compound | t1/2 (Plasma [1]) [h] | Activity [2] | Activity [3] [%] | logD at 0.5 h [4] | Drug metabolism (Plasma [5]) | half-life [6] [h] | Drug metabolism (Liver [7]) [×10⁻² /hr] | t1/2 (Liver [8]) [h] | pKa [9] | Stability (Plasma [10]) | Activity [11] [%] | Activity (Plasmodium berghei ANKA) | Drug metabolism (Liver [12]) | Drug metabolism (Plasma [13])
1 | COc1ccc(OC(=O)NCCCC(C)Nc2cc(OC)cc3cccnc23)cc1 (centres undefined) | 7.78 | 9.1 ×10⁻¹ /M/s | 74 | 4.23 | 2.45 ×10⁻⁵ /s | > 720 | 6.7 | 10.3 | 10.2 | – | – | – | – | –
2 | CCCCCCOC(=O)NCCCC(C)Nc1cc(OC)cc2cccnc12 (centres undefined) | – | 3.49 ×10⁻⁷ /M/s | – | 4.64 | – | – | 6.63 | 10.4 | – | Stable | 24 | Active | Not Active | –
3 | COc1cc(NC(C)CCCNC(=O)OCC(F)(F)F)c2ncccc2c1 (centres undefined) | – | 3.95 ×10⁻³ /M/s | – | 3.41 | – | – | 5.04 | 13.7 | 12.4 | Stable | 72 | – | Not Active | –
4 | COc1cc(NC(C)CCCNC(=O)Oc2ccc([N+](=O)[O-])cc2)c2ncccc2c1 (centres undefined) | 0.00267 | 2.4 ×10⁴ /M/s | – | 4.23 | – | 0.035 | – | – | 7.14 | – | – | – | – | –
5 | CCOC(=O)COC(=O)NCCCC(C)Nc1cc(OC)cc2cccnc12 (centres undefined) | – | 2.5 M⁻¹ s⁻¹ | – | 3.09 | – | 240 | – | – | 12.9 | – | – | – | – | –
6 | COc1cc(NC(C)CCCNC(=O)Oc2ccccc2)c2ncccc2c1 (centres undefined) | 3.62 | 2.64 M⁻¹ s⁻¹ | 65 | 4.27 | 5.34 ×10⁻⁵ /s | 288 | 7.26 | 9.5 | 9.95 | – | – | Active | – | –
7 | CCOC(=O)NCCCC(C)Nc1cc(OC)cc2cccnc12 (centres undefined) | – | 9.34 ×10⁻⁷ /M/s | – | 3.02 | – | – | 4.56 | 15.1 | 15.9 | Stable | 19 | Active | Not Active | –
8 | COc1cc(NC(C)CCCN)c2ncccc2c1 (centres undefined) [PRIMAQUINE] | – | – | 3.9 | – | – | – | – | – | – | – | – | Active | – | –
9 | COc1cc(NC(C)CCCNC(=O)Oc2ccc(Cl)cc2)c2ncccc2c1 (centres undefined) | 0.638 | 7.17 M⁻¹ s⁻¹ | – | 4.44 | 3.06 ×10⁻⁴ /s | 96 | 5.85 | 11.8 | 9.38 | – | – | – | – | Not Active
